Experimental data: ChEMBL document CHEMBL3244387, “Isolation, characterization, and properties of a labile hydrolysis product of the antitumor nucleoside, 5-azacytidine” (J Med Chem, 1978)

Tests used:
Mus musculus [1] = test: Toxicity in mouse L1210 cells allografted CDF1 mouse assessed as change in body weight between day 1 and day 5 at 10 mg/kg, ip dosed on days 1 and 5; assay type: organism-based; set-up: dose 10 mg/kg, route intraperitoneal; conditions: in vivo
In short: (§1)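 Female CDF1 mice, 11-12 weeks old, were given 0.1 mL L1210 suspension ip (1.43×10^6 cells/mL) on day 0. Drug was purified by preparative HPLC, dissolved in sterile 0.85% saline and given ip within 15 min, on days 1, 5 and 9. Ten mice per dose, with ten untreated controls. Weights on days 1, 5 and 9. Value is the mean body-weight change of treated minus control, in grams.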

Half life in mice = conditions: mouse, in vivo
Mus musculus [2] = test: Toxicity in mouse L1210 cells allografted CDF1 mouse assessed as change in body weight between day 1 and day 5 at 5 mg/kg, ip dosed on days 1 and 5; assay type: organism-based; set-up: dose 5 mg/kg, route intraperitoneal; conditions: in vivo; in short: as §1
L1210 [3] = test: Antitumor activity against mouse L1210 cells allografted in CDF1 mouse assessed as increase in life span at 10 mg/kg, ip relative to control; assay type: functional; conditions: route intraperitoneal
In short: (§2)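 Female CDF1 mice, 11-12 weeks old, inoculated ip on day 0 with 0.1 mL L1210 suspension (1.43×10^6 cells/mL). Drug purified by preparative HPLC, dissolved in sterile 0.85% saline, injected ip within 15 min on days 1, 5 and 9. Ten mice per dose; ten untreated controls. Read-out: % increase in mean life span over controls; ≥25% counted as active; test run in duplicate.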

L1210 [4] = test: Antitumor activity against mouse L1210 cells allografted in CDF1 mouse assessed as increase in life span at 40 mg/kg, ip relative to control; assay type: functional; conditions: route intraperitoneal; in short: as §2
L1210 [5] = test: Antitumor activity against mouse L1210 cells allografted in CDF1 mouse assessed as increase in life span at 5 mg/kg, ip relative to control; assay type: functional; conditions: route intraperitoneal; in short: as §2
Mus musculus [6] = test: Toxicity in mouse L1210 cells allografted CDF1 mouse assessed as change in body weight between day 1 and day 9 at 40 mg/kg, ip dosed on days 1, 5 and 9; assay type: organism-based; set-up: dose 40 mg/kg, route intraperitoneal; conditions: in vivo; in short: as §1
Mus musculus [7] = test: Toxicity in mouse L1210 cells allografted CDF1 mouse assessed as change in body weight between day 1 and day 9 at 2.5 mg/kg, ip dosed on days 1, 5 and 9; assay type: organism-based; set-up: dose 2.5 mg/kg, route intraperitoneal; conditions: in vivo; in short: as §1
Mus musculus [8] = test: Toxicity in mouse L1210 cells allografted CDF1 mouse assessed as mortality at 2.5 to 40 mg/kg, ip; assay type: organism-based; set-up: dose 2.5-40 mg/kg, route intraperitoneal; conditions: in vivo
In short: (§3)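 L1210 ip implant (1.43×10^6 cells/mL, 0.1 mL) in female CDF1 mice, 11-12 weeks old. Freshly dissolved HPLC-purified drug in 0.85% saline given ip on days 1, 5 and 9; ten mice per dose. Toxicity scored as early death from acute toxicity, with body weights on days 1, 5 and 9 compared against untreated controls.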

L1210 [9] = test: Antitumor activity against mouse L1210 cells allografted in CDF1 mouse assessed as increase in life span at 2.5 mg/kg, ip relative to control; assay type: functional; conditions: route intraperitoneal
In short: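 Female CDF1 mice, 11-12 weeks old, given 0.1 mL ip of L1210 cells at 1.43×10^6 cells/mL on day 0. Drug purified by preparative HPLC, dissolved in sterile 0.85% saline and injected ip within 15 min, on days 1, 5 and 9. Ten mice per dose, ten untreated controls. % ILS is the increase in mean life span over controls; ≥25% counted as active.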

Mus musculus [10] = test: Toxicity in mouse L1210 cells allografted CDF1 mouse assessed as change in body weight between day 1 and day 9 at 20 mg/kg, ip dosed on days 1, 5 and 9; assay type: organism-based; set-up: dose 20 mg/kg, route intraperitoneal; conditions: in vivo; in short: as §1
Mus musculus [11] = test: Toxicity in mouse L1210 cells allografted CDF1 mouse assessed as change in body weight between day 1 and day 9 at 5 mg/kg, ip dosed on days 1, 5 and 9; assay type: organism-based; set-up: dose 5 mg/kg, route intraperitoneal; conditions: in vivo; in short: as §1
Mus musculus [12] = test: Toxicity in mouse L1210 cells allografted CDF1 mouse assessed as change in body weight between day 1 and day 5 at 40 mg/kg, ip dosed on days 1 and 5; assay type: organism-based; set-up: dose 40 mg/kg, route intraperitoneal; conditions: in vivo; in short: as §1
Mus musculus [13] = test: Toxicity in mouse L1210 cells allografted CDF1 mouse assessed as change in body weight between day 1 and day 9 at 10 mg/kg, ip dosed on days 1, 5 and 9; assay type: organism-based; set-up: dose 10 mg/kg, route intraperitoneal; conditions: in vivo; in short: as §1
Mus musculus [14] = test: Toxicity in mouse L1210 cells allografted CDF1 mouse assessed as change in body weight between day 1 and day 5 at 2.5 mg/kg, ip dosed on days 1 and 5; assay type: organism-based; set-up: dose 2.5 mg/kg, route intraperitoneal; conditions: in vivo; in short: as §1
Mus musculus [15] = test: Toxicity in mouse L1210 cells allografted CDF1 mouse assessed as change in body weight between day 1 and day 5 at 20 mg/kg, ip dosed on days 1 and 5; assay type: organism-based; set-up: dose 20 mg/kg, route intraperitoneal; conditions: in vivo; in short: as §1
L1210 [16] = test: Antitumor activity against mouse L1210 cells allografted in CDF1 mouse assessed as increase in life span at 20 mg/kg, ip relative to control; assay type: functional; conditions: route intraperitoneal; in short: as §2
[17] = Half life in water at 2.6 mg/ml at 37 degC by UV-HPLC analysis; assay type: physicochemical
[18] = Stability of the compound in water assessed as compound remaining at 2.6 mg/ml at 25 degC after 24 hrs by UV-HPLC analysis; assay type: physicochemical; conditions: read-out: Stability
Mus musculus [19] = test: Toxicity in mouse L1210 cells allografted CDF1 mouse assessed as change in body weight between day 1 and day 5 at 60 mg/kg, ip dosed on days 1 and 5; assay type: organism-based; set-up: dose 60 mg/kg, route intraperitoneal; conditions: in vivo; in short: as §1
L1210 [20] = test: Antitumor activity against mouse L1210 cells allografted in CDF1 mouse assessed as increase in life span at 60 mg/kg, ip relative to control; assay type: functional; conditions: route intraperitoneal; in short: as §2
Mus musculus [21] = test: Toxicity in mouse L1210 cells allografted CDF1 mouse assessed as mortality at 5 to 60 mg/kg, ip; assay type: organism-based; set-up: dose 5-60 mg/kg, route intraperitoneal; conditions: in vivo; in short: as §3
[22] = Half life in water at 2.6 mg/ml at 25 degC by UV-HPLC analysis; assay type: physicochemical
Mus musculus [23] = test: Toxicity in mouse L1210 cells allografted CDF1 mouse assessed as change in body weight between day 1 and day 9 at 60 mg/kg, ip dosed on days 1, 5 and 9; assay type: organism-based; set-up: dose 60 mg/kg, route intraperitoneal; conditions: in vivo; in short: as §1
[24] = Stability of the compound in water assessed as compound remaining at 2.6 mg/ml at 37 degC after 7 hrs by UV-HPLC analysis; assay type: physicochemical; conditions: read-out: Stability
[25] = Stability of the compound in water assessed as compound remaining at 2.6 mg/ml at 37 degC after 4 hrs by UV-HPLC analysis; assay type: physicochemical; conditions: read-out: Stability

SMILES | Activity (Mus musculus [1]) [g] | Activity (Mus musculus [2]) [g] | ILS at 10 mg/kg (L1210 [3]) [%] | ILS at 40 mg/kg (L1210 [4]) [%] | ILS at 5 mg/kg (L1210 [5]) [%] | Activity (Mus musculus [6]) [g] | Activity (Mus musculus [10]) [g] | Activity (Mus musculus [11]) [g] | Activity (Mus musculus [12]) [g] | Activity (Mus musculus [13]) [g] | Activity (Mus musculus [15]) [g] | ILS at 20 mg/kg (L1210 [16]) [%] | other results
Nc1ncn([C@@H]2O[C@H](CO)[C@@H](O)[C@H]2O)c(=O)n1 [AZACITIDINE] | -1.8 | -1 | 86 | 84 | 63 | -6.5 | -5.1 | -2.9 | -2.3 | -4.5 | -1.6 | 130 | half-life (Half life in mice): < 6 h; Activity (Mus musculus [7]): -5.7 g; Activity (Mus musculus [8]): Non-toxic; ILS at 2.5 mg/kg (L1210 [9]): 33%; Activity (Mus musculus [14]): -1.5 g
N=C(NC=O)NC(=O)N[C@@H]1O[C@H](CO)[C@@H](O)[C@H]1O | -1.6 | -1.2 | 33 | 85 | 17 | -4.7 | -3.8 | -2.6 | -0.8 | -3.4 | -1.9 | 56 | half-life at 2.6 mg/ml [17]: 2 h; remaining at 24 h, 2.6 mg/ml [18]: 24%; Activity (Mus musculus [19]): -1.9 g; ILS at 60 mg/kg (L1210 [20]): 93%; Activity (Mus musculus [21]): Non-toxic; half-life at 2.6 mg/ml [22]: 9 h; Activity (Mus musculus [23]): -4.3 g; remaining at 7 h, 2.6 mg/ml [24]: 25%; remaining at 4 h, 2.6 mg/ml [25]: 31%
